Experimental data: ChEMBL document CHEMBL2176966, “Discovery of 6,7-dihydro-5H-pyrrolo[2,3-a]pyrimidines as orally available G protein-coupled receptor 119 agonists” (J Med Chem, 2012)
In brackets after ≈: the same amount, converted by molar mass. Activity calls are given as the source filed them. The calls are words filed in the database; no cut-off is given here.

Columns and labels:
[1] = Volume of distribution at steady state in mouse at 30 mg/kg; assay type: ADME, organism-based; design: dose 30 mg/kg; conditions: in vivo, read-out: Vdss
[2] = tested on: Mus musculus; test: Dose normalized AUC (0 to 24 hrs) in mouse at 30 mg/kg; assay type: ADME, organism-based; design: dose 30 mg/kg; conditions: in vivo
[3] = Half life in rat at 30 mg/kg; assay type: ADME, organism-based; design: dose 30 mg/kg; conditions: in vivo
[4] = tested on: Rattus norvegicus; test: Increase of glucose infusion rate in Wistar rat at 10 mg/kg, po; assay type: functional, organism-based; design: dose 10 mg/kg
In short: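 Catheterized male Wistar rats (300–350 g, jugular and femoral lines, one week recovery) were fasted overnight and gavaged with vehicle (n = 19) or compound (n = 8). After ~90 min, an IV glucose bolus over 15–30 s was followed by variable-rate glucose infusion. The infusion was adjusted to clamp plasma glucose at 190–210 mg/dL, and the required infusion rate was recorded. Serum glucose was measured by analyzer.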

[5] = Clearance in mouse at 30 mg/kg; assay type: ADME, organism-based; design: dose 30 mg/kg; conditions: in vivo
[6] = Half life in mouse at 30 mg/kg; assay type: ADME, organism-based; design: dose 30 mg/kg; conditions: in vivo
[7] = tested on: Rattus norvegicus; test: Antihyperglycemic activity in Sprague-Dawley rat assessed as reduction of acetaminophen AUC (0 to 2 hrs) at 10 mg/kg, po relative to control; assay type: functional; design: scale not given: the % may be the effect or the level left
In short: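 Male Sprague-Dawley rats, fasted overnight, dosed orally at 10 mL/kg in 0.5% HPMC/0.1% Tween80 (vehicle or compound) at −120 min. Pramlintide (15 μg) was given to a positive-control cohort at −15 min. Baseline plasma was taken at time 0, then acetaminophen (65 mg) by gavage. The plasma acetaminophen concentration–time profile was followed for 3 h; AUC 0–2 h was compared with vehicle.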

[8] = target: Cytochrome P450 2C9 (Homo sapiens, UniProt P11712); test: Inhibition of CYP2C9; assay type: ADME
[9] = tested on: Rattus norvegicus; test: Dose normalized AUC (0 to 24 hrs) in rat at 30 mg/kg; assay type: ADME, organism-based; design: dose 30 mg/kg; conditions: in vivo
[10] = tested on: Mus musculus; test: Increase in glucagon level in GPR119 transgenic wild type mouse at 30 mg/kg, po after 60 mins relative to control; assay type: functional
In short: (§1)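 Wild-type and GPR119 knockout mice, fasted overnight, were dosed by oral gavage (30 mg/kg, 10 mL/kg, 0.5% HPMC/0.1% Tween80 vehicle). Plasma was obtained from cardiac blood at 60 min in chilled K2-EDTA containing DPP-4 inhibitor and aprotinin, then stored at −80 °C. Hormone levels were compared with vehicle; n = 8–10.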

[11] = Cmax in mouse at 30 mg/kg; assay type: ADME, organism-based; design: dose 30 mg/kg; conditions: in vivo
[12] = organism: Rattus norvegicus; test: Potentiation of 3 mM of glucose-induced insulin secretion in rat islet at 0.3 uM
[13] = organism: Rattus norvegicus; test: Potentiation of 12 mM of glucose-induced insulin secretion in rat islet at 0.3 uM
[14] = tested on: PCC; test: Induction of GLP1 secretion in C57BL/6 mouse PCC cells at 0.1 to 1 uM after 24 hrs; assay type: functional, cell-based
In short: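 Primary colonic crypts were isolated from mouse colon by three 15 min, 37 °C digests with collagenase II, dispase I, DNase I and hyaluronidase, then pooled and washed. Crypts were seeded on Matrigel-coated plates in high-glucose DMEM with 10% FBS and allowed to attach for 24 h. GLP-1 secretion was then assayed as for GLUTag cells (2 h KRB exposure, electrochemiluminescent active GLP-1 immunoassay).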

[15] = Clearance in rat at 30 mg/kg; assay type: ADME, organism-based; design: dose 30 mg/kg; conditions: in vivo
[16] = tested on: Mus musculus; test: Increase in PYY level in GPR119 knockout mouse at 30 mg/kg, po after 60 mins; assay type: functional, organism-based; design: dose 30 mg/kg; in short: as §1
[17] = target: T1, MAO-B (Homo sapiens, UniProt P27338); test: Inhibition of MAO-B at 10 uM
T1 sequence (P27338 whole entry): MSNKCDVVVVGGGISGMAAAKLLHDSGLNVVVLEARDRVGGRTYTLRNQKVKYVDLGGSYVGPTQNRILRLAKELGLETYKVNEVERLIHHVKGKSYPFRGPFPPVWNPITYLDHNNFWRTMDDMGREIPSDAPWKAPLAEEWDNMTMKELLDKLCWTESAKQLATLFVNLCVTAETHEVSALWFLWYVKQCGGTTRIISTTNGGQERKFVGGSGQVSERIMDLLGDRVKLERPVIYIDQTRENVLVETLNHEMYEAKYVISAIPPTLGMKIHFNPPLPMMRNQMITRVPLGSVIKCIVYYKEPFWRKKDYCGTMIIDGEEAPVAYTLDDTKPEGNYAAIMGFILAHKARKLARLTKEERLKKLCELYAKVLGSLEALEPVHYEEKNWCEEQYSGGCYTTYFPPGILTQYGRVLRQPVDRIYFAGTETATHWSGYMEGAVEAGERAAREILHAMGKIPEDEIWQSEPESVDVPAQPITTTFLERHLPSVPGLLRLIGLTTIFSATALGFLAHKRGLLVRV
In short: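 Compound was tested at 10 μM in a panel of 68 receptors, ion channels and enzymes. Percent inhibition or stimulation was recorded.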

[18] = tested on: Rattus norvegicus; test: Antihyperglycemic activity in Wistar rat assessed as glucose excursion curve at 10 mg/kg, po by glucose tolerance test; assay type: functional
[19] = target: T2, Glucose-dependent insulinotropic receptor (Homo sapiens, UniProt Q8TDV5); test: Agonist activity at human GPR119 receptor expressed in CHO-K1 cells co-expressing 6CRE-luciferase gene after 5 hrs by luciferase reporter gene assay; assay type: functional, cell-based; conditions: read-out: pEC50 (converted)
T2 sequence (Q8TDV5 whole entry): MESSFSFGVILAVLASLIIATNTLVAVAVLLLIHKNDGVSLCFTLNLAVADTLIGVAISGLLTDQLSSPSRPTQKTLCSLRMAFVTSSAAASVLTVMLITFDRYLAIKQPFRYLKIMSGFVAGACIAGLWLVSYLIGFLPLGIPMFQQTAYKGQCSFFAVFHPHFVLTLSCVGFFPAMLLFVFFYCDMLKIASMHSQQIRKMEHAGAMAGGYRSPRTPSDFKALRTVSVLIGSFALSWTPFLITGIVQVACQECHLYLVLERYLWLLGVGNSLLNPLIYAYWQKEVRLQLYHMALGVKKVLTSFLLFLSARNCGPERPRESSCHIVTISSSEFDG

[20] = Volume of distribution at steady state in rat at 30 mg/kg; assay type: ADME, organism-based; design: dose 30 mg/kg; conditions: in vivo, read-out: Vdss
[21] = tested on: Mus musculus; test: Increase in GIP level in GPR119 knockout mouse at 30 mg/kg, po after 60 mins by ELISA relative to control; assay type: functional, organism-based; design: dose 30 mg/kg
In short: (§2)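 Overnight-fasted wild-type or GPR119 knockout mice were given vehicle (0.5% HPMC/0.1% Tween80) or 30 mg/kg orally at 10 mL/kg. Cardiac blood was drawn 60 min post-dose under isoflurane into chilled K2-EDTA with DPP-4 inhibitor and aprotinin (250 KIU/mL). Plasma was prepared at 4 °C and held at −80 °C. Total GIP was measured by ELISA; n = 10.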

[22] = tested on: Mus musculus; test: Increase in GIP level in GPR119 transgenic wild type mouse at 30 mg/kg, po after 60 mins by ELISA relative to control; assay type: functional; in short: as §2
[23] = Oral bioavailability in mouse at 30 mg/kg; assay type: ADME, organism-based; conditions: in vivo
[24] = Equilibrium solubility of the compound in fasted simulated intestinal fluid; assay type: physicochemical

Sequence of Cytochrome P450 2C9 (P11712 whole entry): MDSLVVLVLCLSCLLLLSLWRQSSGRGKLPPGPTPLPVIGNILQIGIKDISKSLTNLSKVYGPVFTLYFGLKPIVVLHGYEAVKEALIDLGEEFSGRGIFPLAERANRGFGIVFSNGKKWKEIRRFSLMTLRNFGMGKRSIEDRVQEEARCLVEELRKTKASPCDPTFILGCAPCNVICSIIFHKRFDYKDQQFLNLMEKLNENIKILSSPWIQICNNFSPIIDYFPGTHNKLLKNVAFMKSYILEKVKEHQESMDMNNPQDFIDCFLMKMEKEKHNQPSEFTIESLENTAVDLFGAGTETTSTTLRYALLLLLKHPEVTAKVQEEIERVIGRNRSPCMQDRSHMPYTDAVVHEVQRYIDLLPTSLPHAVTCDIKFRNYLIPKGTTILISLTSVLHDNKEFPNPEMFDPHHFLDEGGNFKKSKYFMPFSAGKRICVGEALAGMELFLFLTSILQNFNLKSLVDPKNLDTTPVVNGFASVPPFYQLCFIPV

Vd [1]: 0.7 L/kg | AUC/dose [2]: 1.7 µg·h/mL | half-life [3]: 522 min | clearance [5]: 7.2 mL/min/kg | half-life [6]: 168 min | IC50 [8]: 3 µM | AUC/dose [9]: 2.04 µg·h/mL | Cmax [11]: 8.4 µM | clearance [15]: 8.4 mL/min/kg | inhibition at 10 µM [17]: 54% | EC50 [19]: 50.1 nM | Vd [20]: 1.5 L/kg | bioavailability [23]: 40% | solubility thermodynamic [24]: 4 µg/mL (≈ 8.36 µM)
Compound: CC(C)OC(=O)N1CCC(Oc2ncnc3c2CCN3c2ccc(S(C)(=O)=O)cc2F)CC1
Activity [4]: Active | Activity [7]: 27% | fold change (FC) [10]: 2 | Activity [12]: inactive | Activity [13]: Active | Activity [14]: Active | Activity [16]: inactive | Activity [18]: 43% | Activity [21]: inactive | fold change (FC) [22]: 2
